One assay has as its target Prothrombin (Homo sapiens, UniProt P00734). As to the kind of experiment: Inhibition of human thrombin. The gist of the method: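 Preincubated with compound 30 min, then Pefachrome TH at 50 μM final. p-Nitroanilide release followed at 405 nm for 5 min. IC50 from initial velocities; apparent Ki via Cheng-Prusoff, assuming competitive inhibition.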
Another assay addresses Coagulation factor X (Homo sapiens, UniProt P00742). Nature of the assay: Compound was evaluated for the inhibition of human Coagulation factor Xa.
The next assay addresses T1, Serine protease 1 (Bos taurus, UniProt P00760).
T1 sequence (P00760 whole entry): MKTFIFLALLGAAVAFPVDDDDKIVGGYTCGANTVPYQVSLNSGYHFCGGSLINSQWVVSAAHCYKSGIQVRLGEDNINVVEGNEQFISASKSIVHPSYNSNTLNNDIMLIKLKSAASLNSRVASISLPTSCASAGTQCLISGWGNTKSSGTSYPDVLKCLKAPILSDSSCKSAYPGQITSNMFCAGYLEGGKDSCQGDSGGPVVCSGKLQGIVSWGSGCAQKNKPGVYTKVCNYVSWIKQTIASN
Nature of the assay: Inhibitory activity against bovine pancreatic trypsin. The gist of the method: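 Bovine trypsin at 1 nM final, with buffer 0.05 M Tris, 0.15 M NaCl, 0.1% PEG-8000, 0.02 M CaCl2, pH 7.5, room temperature. 30 min compound preincubation, then S-2765 at 250 μM final. 405 nm read continuously for 5 min. IC50 from initial rates; apparent Ki by Cheng-Prusoff, assuming competitive kinetics.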

The values that follow come from ChEMBL document CHEMBL1132151, “Design and structure-activity relationships of potent and selective inhibitors of blood coagulation factor Xa” (J Med Chem, 1999).

Usually Ki stands for a dissociation constant, usually derived from enzyme kinetics or from competition with a known ligand. High values mean lower affinity, low ones higher affinity.

Sequence of Coagulation factor X (P00742 41-179 limits assumed): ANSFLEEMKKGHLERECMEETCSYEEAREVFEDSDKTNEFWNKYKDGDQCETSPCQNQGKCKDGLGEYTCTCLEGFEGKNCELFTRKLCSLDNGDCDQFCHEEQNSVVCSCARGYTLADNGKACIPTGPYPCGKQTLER
Sequence of Coagulation factor X (P00742 235-488 limits assumed): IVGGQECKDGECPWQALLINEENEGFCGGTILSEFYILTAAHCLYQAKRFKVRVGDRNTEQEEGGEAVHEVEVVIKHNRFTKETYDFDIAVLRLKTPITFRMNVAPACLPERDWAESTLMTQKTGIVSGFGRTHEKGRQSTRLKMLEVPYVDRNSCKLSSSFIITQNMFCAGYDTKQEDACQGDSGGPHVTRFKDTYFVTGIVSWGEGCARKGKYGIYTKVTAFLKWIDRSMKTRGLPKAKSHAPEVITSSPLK

In the case of `Cc1cccc(-c2ccc(S(=O)(=O)N[C@H]3CCN(Cc4cccc(C(=N)N)c4)C3=O)cc2)c1`, the Ki was more than 4000 nM at Prothrombin, 120 nM on Coagulation factor X and more than 2900 nM at Serine protease 1.

With `N=C(N)c1cccc(CN2CC[C@H](NS(=O)(=O)c3ccc4ccc(O)cc4c3)C2=O)c1`, the Ki on Prothrombin was more than 4000 nM; at Coagulation factor X, 500 nM; at Serine protease 1, more than 2900 nM.

Take `CCc1ccc2ccc(S(=O)(=O)N[C@H]3CCN(Cc4cccc(C(=N)N)c4)C3=O)cc2c1`: the results for the Ki on Prothrombin, on Coagulation factor X and on Serine protease 1 were 1600 nM, 370 nM and 1600 nM, respectively.

`N=C(N)c1cccc(CN2CCC[C@H](NS(=O)(=O)c3ccc4ccccc4c3)C2=O)c1`: the Ki at Prothrombin is more than 4000 nM; on Coagulation factor X, 1300 nM; on Serine protease 1 it was more than 2900 nM.

On to `COc1ccc2ccc(S(=O)(=O)N[C@H]3CCN(Cc4coc(C(=N)N)c4)C3=O)cc2c1`, for which the Ki on Prothrombin was more than 4000 nM; at Coagulation factor X it was 180 nM; at Serine protease 1, more than 2900 nM.

In the case of `COc1ccc2ccc(S(=O)(=O)N(Cc3ccccn3)[C@H]3CCN(Cc4cccc(C(=N)N)c4)C3=O)cc2c1`, the results for the Ki at Prothrombin, on Coagulation factor X and at Serine protease 1 were 1160 nM, 31 nM and 1940 nM, respectively.

In the case of `COc1ccc2ccc(S(=O)(=O)N(CC(N)=O)[C@H]3CCN(Cc4cccc(C(=N)N)c4)C3=O)cc2c1`, the Ki was 1440 nM on Prothrombin, 25 nM on Coagulation factor X and 1000 nM on Serine protease 1.

As to `N=C(N)c1cccc(CN2C[C@@H](NS(=O)(=O)c3ccc4ccccc4c3)CC2=O)c1`, the inhibition constant Ki at Prothrombin is more than 4000 nM; at Coagulation factor X, 9800 nM; at Serine protease 1, more than 2900 nM.

Regarding `N=C(N)c1cccc(CN2CC[C@H](NS(=O)(=O)c3cccc(-c4ccccc4)c3)C2=O)c1`, the Ki on Prothrombin is more than 4000 nM; on Coagulation factor X, 440 nM; on Serine protease 1, more than 2900 nM.

With `CNc1ccc2ccc(S(=O)(=O)N[C@H]3CCN(Cc4cccc(C(=N)N)c4)C3=O)cc2c1`, the Ki was more than 4000 nM at Prothrombin, 250 nM at Coagulation factor X and 1500 nM at Serine protease 1.

For the compound `COc1ccc2ccc(S(=O)(=O)N[C@H]3CCN(Cc4cc(C(=N)N)cs4)C3=O)cc2c1`, the Ki is 2400 nM at Prothrombin, 83 nM on Coagulation factor X and 940 nM on Serine protease 1.

Consider `COc1ccc2ccc(S(=O)(=O)N[C@H]3CCN(Cc4ccc(C(=N)N)o4)C3=O)cc2c1`, for which the Ki at Prothrombin was more than 4000 nM; on Coagulation factor X, 570 nM; at Serine protease 1 it was more than 2900 nM.

On to `N=C(N)c1cccc(CN2C[C@H](NS(=O)(=O)c3ccc4ccccc4c3)C2=O)c1`, for which the inhibition constant (Ki) is more than 4000 nM at Prothrombin, 9900 nM at Coagulation factor X and more than 2900 nM at Serine protease 1.

For the compound `Cc1ccc2ccc(S(=O)(=O)N[C@H]3CCN(Cc4cccc(C(=N)N)c4)C3=O)cc2c1`, the Ki stood at 1340 nM at Prothrombin, 100 nM at Coagulation factor X and 1100 nM on Serine protease 1.

Consider `COc1ccc2ccc(S(=O)(=O)N(Cc3cccs3)[C@H]3CCN(Cc4cccc(C(=N)N)c4)C3=O)cc2c1`, for which the inhibition constant (Ki) on Prothrombin turned out to be 970 nM; on Coagulation factor X, 34 nM; at Serine protease 1, 1940 nM.

Regarding `COc1ccc2cc(S(=O)(=O)N[C@H]3CCN(Cc4cccc(C(=N)N)c4)C3=O)ccc2c1`, the inhibition constant (Ki) was 900 nM at Prothrombin, 1000 nM on Coagulation factor X and more than 2900 nM on Serine protease 1.

With `COc1ccc2ccc(S(=O)(=O)N(Cc3cc[nH]n3)[C@H]3CCN(Cc4cccc(C(=N)N)c4)C3=O)cc2c1`, the inhibitory constant (Ki) is 1080 nM on Prothrombin, 21 nM at Coagulation factor X and 1390 nM at Serine protease 1.

On to `COc1ccc2ccc(S(=O)(=O)N(CCC(N)=O)[C@H]3CCN(Cc4cccc(C(=N)N)c4)C3=O)cc2c1`, for which the Ki on Prothrombin was 1500 nM; on Coagulation factor X, 56 nM; on Serine protease 1, 2000 nM.

As for `N=C(N)c1cccc(CN2CC[C@H](NS(=O)(=O)c3ccc4ccccc4c3)C2)c1`, the inhibitory constant (Ki) on Prothrombin was more than 4000 nM; on Coagulation factor X, more than 10000 nM; on Serine protease 1 it was more than 2900 nM.

Take `COc1ccc2ccc(S(=O)(=O)N[C@H]3CCN(Cc4ccc(C(=N)N)s4)C3=O)cc2c1`: the inhibition constant (Ki) at Coagulation factor X worked out at 220 nM. This counts as sub-micromolar.
